# Test results taken from ChEMBL document CHEMBL4651341, “The discovery of a novel series of compounds with single-dose efficacy against juvenile and adult Schistosoma species” (PLoS Negl Trop Dis, 2021).
# Test system: Schistosoma mansoni
# Assay: Concentration required to kill 50% of 21 day old worms 5 days after drug treatment.
# Assay type: functional, organism-based
# Conditions: Puerto Rican, 120 h
# Method in brief: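 Juvenile S. mansoni (Puerto Rican strain) were perfused from CD1 mice 3 weeks post-infection and washed. They were cultured 6–8 per well in 200 µL DMEM with 2 mM glutamine, penicillin/streptomycin and 10% FCS at 37 °C, 5% CO2. Viability of individual worms was scored on day 5 after dosing (120 h).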
row,SMILES,EC50
1,COc1ccc(-c2nnc3ccc(-c4cccc(F)c4)cn23)cc1OC,> 25 µM
2,CC(C)c1cccc(-c2ccc3nnc(-c4cccnc4)n3c2)c1,> 25 µM
3,Cc1nnc2ccc(-c3cccc(C(C)C)c3)cn12,> 25 µM
4,COc1ccc(-c2nnc3ccc(-c4cnn(CCN5CCOCC5)c4)cn23)cc1OC,> 25 µM
5,COCc1cccc(-c2nnc3ccc(-c4cccc(OC(C)C)c4)cn23)c1,> 25 µM
6,CC(C)c1cccc(-c2ccc3nnc(-c4cn[nH]c4)n3c2)c1,> 25 µM
7,COc1ccc(-c2nnc3ccc(-c4cccc(OC(C)C)c4)cn23)c(OC)c1,> 25 µM
8,CC(C)Oc1cccc(-c2ccc3nnc(-c4ccnc(C(F)(F)F)c4)n3c2)c1,> 25 µM
9,CNC(=O)c1cccc(-c2ccc3nnc(-c4ccc(OC)c(OC)c4)n3c2)c1,> 25 µM
10,COc1ccc(-c2nnc3ccc(-c4cccc(CN)c4)cn23)cc1OC,> 25 µM
11,COc1ccc(-c2nnc3ccc(-c4cccc(C#N)c4)cn23)cc1OC,> 25 µM
12,COc1ccc(-c2nnc3ccc(-c4cccc(S(=O)(=O)N5CCOCC5)c4)cn23)cc1OC,> 25 µM
13,COc1ccc(-c2nnc3ccc(-c4ccc5c(c4)OCCO5)cn23)cc1OC,> 25 µM
14,CC(C)Oc1cccc(-c2ccc3nnc(-c4ccc5c(c4)CCO5)n3c2)c1,> 25 µM
15,COc1ccc(-c2nnc3ccc(-c4c(OC)cccc4OC)cn23)cc1OC,> 25 µM
16,COc1ccc(-c2cnc3cnc(-c4cnn(CCN5CCOCC5)c4)cn23)c(C)c1,> 25 µM
17,Cc1cnc2cnc(-c3cccc(OC(C)C)c3)cn12,> 25 µM
18,CNC(=O)c1cccc(-c2cn3c(-c4ccc(OC)cc4)cnc3cn2)c1,> 25 µM
19,COc1ccc(-c2nnc3ccc(-c4cccc(Cl)c4)cn23)cc1OC,> 25 µM
20,COc1ccc(-c2cnc3cnc(-c4ccnc(C(F)(F)F)c4)cn23)cc1,> 25 µM
21,COc1cccc(-c2ccc3nnc(-c4ccc(OC)c(OC)c4)n3c2)n1,> 25 µM
22,COc1ccc(-c2nnc3ccc(-c4ccc5c(c4)CCO5)cn23)cc1OC,> 25 µM
23,CC(C)Oc1cccc(-c2cn3c(-c4cncnc4)cnc3cn2)c1,> 25 µM
24,CC(C)c1cccc(-c2ccc3nnc(-c4ccnc(C(F)(F)F)c4)n3c2)c1,> 25 µM
25,COc1cc(-c2nnc3ccc(-c4cccc(OC(C)C)c4)cn23)ccn1,> 25 µM
26,COc1ncc(-c2ccc3nnc(-c4ccc(OC)c(OC)c4)n3c2)cn1,> 25 µM
27,Cc1ccc(-c2cnc3cnc(-c4cccc(OC(C)C)c4)cn23)cn1,> 25 µM

row,SMILES,EC50
1,CC(C)c1cccc(-c2ccc3nnc(-c4ccc(CN)cc4)n3c2)c1,> 25 µM
2,CC(C)c1cccc(-c2ccc3nnc(-c4cnn(C)c4)n3c2)c1,> 25 µM
3,COc1ccc(-c2nnc3ccc(-c4ccc(O)nc4)cn23)cc1OC,> 25 µM
4,COc1ccc(-c2cnc3cnc(-c4cccc(S(=O)(=O)N5CCOCC5)c4)cn23)cc1,> 25 µM
5,COc1ccc(-c2nnc3ccc(-c4cccc(N)c4)cn23)cc1OC,> 25 µM
6,COc1cccc(-c2nnc3ccc(-c4cccc(C(C)C)c4)cn23)n1,12.4 µM
7,CC(C)Oc1cccc(-c2cn3c(-c4cn[nH]c4)cnc3cn2)c1,> 25 µM
8,COc1ccc(-c2nnc3ccc(-c4cnc5[nH]ncc5c4)cn23)cc1OC,> 25 µM
9,COc1ccc(-c2nnc3ccc(-c4cn[nH]c4)cn23)cc1OC,> 25 µM
10,COc1ccc(-c2nnc3ccc(-c4ccccn4)cn23)cc1OC,> 25 µM
11,COc1ccc(-c2nnc3ccc(-c4ccc(C)nc4)cn23)cc1OC,> 25 µM
12,COc1ccc(-c2nnc3ccc(-c4ccnc(C(F)(F)F)c4)cn23)cc1OC,> 25 µM
13,CC(C)c1cccc(-c2ccc3nnc(-c4ccc(N)cc4)n3c2)c1,> 25 µM
14,COc1cccc(OC)c1-c1nnc2ccc(-c3cccc(OC(C)C)c3)cn12,> 25 µM
15,CC(C)c1cccc(-c2ccc3nnc(-c4ccc(S(N)(=O)=O)cc4)n3c2)c1,> 25 µM
16,COc1cc(-c2ccc3nnc(-c4ccc(OC)c(OC)c4)n3c2)ccn1,> 25 µM
17,CC(C)c1cccc(-c2ccc3nnc(-c4ccc5cn[nH]c5c4)n3c2)c1,> 25 µM
18,CC(C)Oc1cccc(-c2ccc3nnc(-c4ccc5c(c4)ncn5C)n3c2)c1,25 µM
19,COc1ccc(-c2ccc3nnc(-c4ccc(OC)c(OC)c4)n3c2)cn1,> 25 µM
20,CC(C)c1cccc(-c2ccc3nnc(-c4cccc(CO)c4)n3c2)c1,> 25 µM
21,CC(C)Oc1cccc(-c2cn3c(-c4ccc(CN)cc4)cnc3cn2)c1,24.2 µM
22,COc1ccc(-c2nnc3ccc(-c4cccc(OC(C)C)c4)cn23)cc1,> 25 µM
23,COc1ccc(-c2cnc3cnc(-c4cccc(CN)c4)cn23)cc1,> 25 µM
24,Cc1ccc(-c2nnc3ccc(-c4cccc(OC(C)C)c4)cn23)cn1,> 25 µM
25,COc1ccc(-c2cnc3cnc(-c4cccc(CO)c4)cn23)cc1,> 25 µM
26,CC(C)c1cccc(-c2ccc3nnc(-c4ccc5[nH]ncc5c4)n3c2)c1,> 25 µM
27,CC(C)Oc1cccc(-c2ccc3nnc(-c4cccc(C#N)c4)n3c2)c1,> 25 µM

row,SMILES,EC50
1,CC(C)c1cccc(-c2ccc3nnc(-c4ccncc4)n3c2)c1,> 25 µM
2,CC(C)Oc1cccc(-c2cn3c(-c4cnn(C)c4)cnc3cn2)c1,> 25 µM
3,COc1ccc(-c2nnc3ccc(-c4ccc5[nH]ncc5c4)cn23)cc1OC,> 25 µM
4,COc1ccc(-c2nnc3ccc(-c4ccc5c(cnn5C)c4)cn23)cc1OC,> 25 µM
5,COc1ccc(-c2nnc3ccc(-c4cccc(OC(C)C)c4)cn23)cc1OC,> 25 µM
6,CC(C)c1cccc(-c2ccc3nnc(-c4ccccn4)n3c2)c1,14 µM
7,CC(C)c1cccc(-c2ccc3nnc(-c4ccnn4C)n3c2)c1,> 25 µM
8,COc1cccc(-c2ccc3nnc(-c4ccc(OC)c(OC)c4)n3c2)c1,> 25 µM
9,CC(C)c1cccc(-c2ccc3nnc(-c4cnc5[nH]ncc5c4)n3c2)c1,> 25 µM
10,CC(C)Oc1cccc(-c2ccc3nnc(-c4ccc(F)cc4)n3c2)c1,> 25 µM
11,COc1ccc(-c2nnc3ccc(-c4ccc(N5CCN(C)CC5)nc4)cn23)cc1OC,> 25 µM
12,COc1cccc(-c2nnc3ccc(-c4cccc(OC(C)C)c4)cn23)n1,12.7 µM
13,CC(C)Oc1cccc(-c2ccc3nnc(-c4ccc([S@+](C)[O-])cc4)n3c2)c1,> 25 µM
14,COc1ccc(-c2nnc3ccc(-c4cccc(C(C)C)c4)cn23)c(OC)c1,23.7 µM
15,COc1ccc(-c2nnc3ccc(-c4ccc5cn[nH]c5c4)cn23)cc1OC,> 25 µM
16,COc1ccc(-c2nnc3ccc(-c4ccc(O)cc4)cn23)cc1OC,> 25 µM
17,COc1ncc(-c2nnc3ccc(-c4cccc(C(C)C)c4)cn23)cn1,> 25 µM
18,CC(C)c1cccc(-c2ccc3nnc(-c4ccc(CO)cc4)n3c2)c1,> 25 µM
19,COc1ccc(-c2cnc3cnc(-c4ccccn4)cn23)cc1,> 25 µM
20,COc1cc(-c2nnc3ccc(-c4cccc(C(C)C)c4)cn23)ccn1,> 25 µM
21,COc1ccc(-c2nnc3ccc(-c4ccc(F)cc4)cn23)cc1OC,> 25 µM
22,CCOc1cccc(-c2ccc3nnc(-c4ccc(OC)c(OC)c4)n3c2)c1,> 25 µM
23,COc1ccc(-c2nnc3ccc(-c4cccc(OC(C)C)c4)cn23)cc1F,25 µM
24,COc1ccc(-c2nnc3ccc(-c4cccnc4OC)cn23)cc1OC,> 25 µM
25,COc1ccc(-c2nnc3ccc(-c4cccc(CO)c4)cn23)cc1OC,> 25 µM
26,COc1cccc(-c2nnc3ccc(-c4cccc(OC(C)C)c4)cn23)c1,> 25 µM
